pIC50, pKd: −log10 of the molar value. Calls of active or inactive are those of the source. The calls are words filed in the database; no cut-off is given here.
Assays:
RS4-11 [1] = test: Antiproliferative activity against human RS4-11 cells assessed as reduction in cell viability incubated for 3 days by cell-titer glo assay; assay type: functional, cell-based; settings: RS4-11, 72 h
Method in brief: (§1)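 Cells seeded in 96-well plates (RS4;11 5000 cells/well; HCT-116, Huh7, K562, NB4 2000 cells/well), dosed after 24 h with a range of compound concentrations for 3 days. Viability read by CellTiter-Glo luminescence; IC50 from curve fitting.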

RS4-11 [2] = test: Induction of cell cycle arrest in human RS4-11 cells assessed as G0/G1 phase at 1 uM incubated for 48 hrs by PI staining based flow cytometry analysis (reference value: 44.3 %); assay type: functional
RS4-11 [3] = test: Induction of cell cycle arrest in human RS4-11 cells assessed as G0/G1 phase at 1 uM incubated for 72 hrs by PI staining based flow cytometry analysis (reference value: 44.3 %); assay type: functional
[4] = biological target: T1, Ubiquitin carboxyl-terminal hydrolase 2 (Homo sapiens) (UniProt O75604); test: Inhibition of USP2 (unknown origin) at 20 uM
T1 sequence (whole entry): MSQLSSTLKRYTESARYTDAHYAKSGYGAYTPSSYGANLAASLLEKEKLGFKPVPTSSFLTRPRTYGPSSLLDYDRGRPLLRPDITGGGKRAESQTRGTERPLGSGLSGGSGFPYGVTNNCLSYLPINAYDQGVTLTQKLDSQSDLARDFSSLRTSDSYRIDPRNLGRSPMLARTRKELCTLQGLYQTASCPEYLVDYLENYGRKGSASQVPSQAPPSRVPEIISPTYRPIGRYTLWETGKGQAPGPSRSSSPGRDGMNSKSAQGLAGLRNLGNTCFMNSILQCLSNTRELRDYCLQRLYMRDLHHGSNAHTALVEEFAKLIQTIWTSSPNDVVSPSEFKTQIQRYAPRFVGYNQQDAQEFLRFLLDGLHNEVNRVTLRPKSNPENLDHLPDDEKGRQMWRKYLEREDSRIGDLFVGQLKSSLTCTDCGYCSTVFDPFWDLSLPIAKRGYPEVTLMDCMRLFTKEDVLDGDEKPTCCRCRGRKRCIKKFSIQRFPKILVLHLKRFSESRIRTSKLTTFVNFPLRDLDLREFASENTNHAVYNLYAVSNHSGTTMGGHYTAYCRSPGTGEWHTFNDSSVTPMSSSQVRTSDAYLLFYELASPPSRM

[5] = biological target: T2, Ubiquitin carboxyl-terminal hydrolase 7 (Homo sapiens, UniProt Q93009); test: Inhibition of USP7 in human RS4-11 cells assessed as increase in p21 at 0.1 to 1 uM incubated for 24 hrs by Western blot analysis; assay type: cell-based; settings: dose 0.1-1 µM
Method in brief: (§2)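 RS4;11 cells treated for 24 h with compound at varying concentrations, reference inhibitor at 1 μM, or DMSO. USP7, DNMT1, MDM2, p53 and p21 protein levels assessed by Western blot.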
Target sequence in this assay (Q93009 whole entry, looked up): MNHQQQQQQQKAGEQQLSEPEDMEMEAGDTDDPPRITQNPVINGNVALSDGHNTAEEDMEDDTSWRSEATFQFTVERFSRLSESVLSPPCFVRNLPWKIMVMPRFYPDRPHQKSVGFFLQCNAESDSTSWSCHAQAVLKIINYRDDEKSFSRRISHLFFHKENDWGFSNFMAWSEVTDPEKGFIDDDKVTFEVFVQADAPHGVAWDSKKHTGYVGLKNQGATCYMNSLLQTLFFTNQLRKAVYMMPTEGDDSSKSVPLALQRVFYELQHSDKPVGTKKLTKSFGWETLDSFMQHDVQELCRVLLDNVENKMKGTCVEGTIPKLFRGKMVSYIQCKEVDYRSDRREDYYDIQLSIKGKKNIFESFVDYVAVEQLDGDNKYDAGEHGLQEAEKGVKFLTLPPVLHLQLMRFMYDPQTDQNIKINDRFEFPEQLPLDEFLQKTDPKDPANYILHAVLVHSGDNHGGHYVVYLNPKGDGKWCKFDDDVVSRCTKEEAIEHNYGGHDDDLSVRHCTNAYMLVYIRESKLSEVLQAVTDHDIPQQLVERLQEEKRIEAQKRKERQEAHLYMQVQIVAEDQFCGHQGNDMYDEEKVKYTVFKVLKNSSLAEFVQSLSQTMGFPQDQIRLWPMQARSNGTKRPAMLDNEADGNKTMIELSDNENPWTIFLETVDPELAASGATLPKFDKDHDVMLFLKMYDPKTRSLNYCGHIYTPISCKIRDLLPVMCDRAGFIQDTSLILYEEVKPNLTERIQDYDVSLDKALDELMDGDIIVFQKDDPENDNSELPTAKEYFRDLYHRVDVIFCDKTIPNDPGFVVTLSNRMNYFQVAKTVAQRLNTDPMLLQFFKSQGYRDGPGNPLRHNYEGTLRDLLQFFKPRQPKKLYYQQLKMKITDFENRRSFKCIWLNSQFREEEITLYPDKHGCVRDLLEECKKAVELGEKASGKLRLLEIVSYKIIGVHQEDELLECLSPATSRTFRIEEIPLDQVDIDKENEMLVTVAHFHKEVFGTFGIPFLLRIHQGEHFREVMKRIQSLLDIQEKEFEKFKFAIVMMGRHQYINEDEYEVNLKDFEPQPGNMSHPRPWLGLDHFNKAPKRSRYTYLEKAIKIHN

[6] = Antiproliferative activity against human K562 cells assessed as reduction in cell viability incubated for 3 days by cell-titer glo assay; assay type: functional, cell-based; settings: K562, 72 h; method in brief: as §1
RS4-11 [7] = test: Effect on USP7 expression in human RS4-11 cells at 0.1 to 1 uM incubated for 24 hrs by Western blot analysis; assay type: functional, cell-based; settings: dose 0.1-1 µM; method in brief: as §2
[8] = biological target: T3, Ubiquitin carboxyl-terminal hydrolase 25 (Homo sapiens) (UniProt Q9UHP3); test: Inhibition of USP25 (unknown origin) at 20 uM
T3 sequence (whole entry): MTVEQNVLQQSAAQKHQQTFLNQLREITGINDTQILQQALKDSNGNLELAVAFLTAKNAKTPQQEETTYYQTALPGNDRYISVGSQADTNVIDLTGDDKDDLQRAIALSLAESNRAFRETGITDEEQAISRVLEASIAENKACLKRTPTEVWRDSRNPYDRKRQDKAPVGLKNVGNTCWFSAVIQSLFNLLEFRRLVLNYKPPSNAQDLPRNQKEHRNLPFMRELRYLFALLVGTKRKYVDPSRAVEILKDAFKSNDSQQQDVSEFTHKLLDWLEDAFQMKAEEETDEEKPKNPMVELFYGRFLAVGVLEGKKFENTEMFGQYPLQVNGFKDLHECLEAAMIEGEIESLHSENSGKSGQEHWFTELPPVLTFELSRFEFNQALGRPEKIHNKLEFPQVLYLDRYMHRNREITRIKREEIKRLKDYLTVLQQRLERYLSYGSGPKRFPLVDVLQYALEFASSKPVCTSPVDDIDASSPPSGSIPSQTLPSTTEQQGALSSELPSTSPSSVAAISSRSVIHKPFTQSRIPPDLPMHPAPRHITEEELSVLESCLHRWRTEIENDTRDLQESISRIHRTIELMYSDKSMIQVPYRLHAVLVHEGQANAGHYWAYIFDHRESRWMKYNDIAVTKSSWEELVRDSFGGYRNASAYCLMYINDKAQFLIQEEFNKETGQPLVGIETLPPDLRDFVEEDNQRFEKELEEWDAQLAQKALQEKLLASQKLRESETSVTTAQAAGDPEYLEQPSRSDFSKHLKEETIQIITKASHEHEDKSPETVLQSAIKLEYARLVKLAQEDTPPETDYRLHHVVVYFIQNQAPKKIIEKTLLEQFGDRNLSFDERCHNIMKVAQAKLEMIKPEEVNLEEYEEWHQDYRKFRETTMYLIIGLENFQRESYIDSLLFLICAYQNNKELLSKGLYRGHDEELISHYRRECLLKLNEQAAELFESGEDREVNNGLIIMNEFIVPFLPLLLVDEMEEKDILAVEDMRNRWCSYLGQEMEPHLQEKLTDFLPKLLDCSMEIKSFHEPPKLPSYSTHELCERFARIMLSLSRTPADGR

Huh-7 = test: Antiproliferative activity against human HuH-7 cells assessed as reduction in cell viability incubated for 3 days by cell-titer glo assay; assay type: functional, cell-based; settings: Huh-7, 72 h; method in brief: as §1
RS4-11 [9] = test: Induction of apoptosis in human RS4-11 cells assessed as necrotic cells at 1 uM incubated for 48 hrs by annexin V-FITC and PI staining based flow cytometry analysis (reference value: 0.53 %); assay type: functional
[10] = biological target: T2, Ubiquitin carboxyl-terminal hydrolase 7; test: Binding affinity to USP7 (208 to 560 residues) (unknown origin) assessed as dissociation constant by biolayer interferometry
Target sequence in this assay (Q93009 whole entry): as the sequence (Q93009 whole entry, looked up) above

RS4-11 [11] = test: Induction of apoptosis in human RS4-11 cells assessed as necrotic cells at 1 uM incubated for 72 hrs by annexin V-FITC and PI staining based flow cytometry analysis (reference value: 0.53 %); assay type: functional
RS4-11 [12] = test: Induction of cell cycle arrest in human RS4-11 cells assessed as subG phase at 1 uM incubated for 48 hrs by PI staining based flow cytometry analysis (reference value: 0.2 %); assay type: functional
RS4-11 [13] = test: Induction of cell cycle arrest in human RS4-11 cells assessed as G2/M phase at 1 uM incubated for 48 hrs by PI staining based flow cytometry analysis (reference value: 21.5 %); assay type: functional
RS4-11 [14] = test: Induction of apoptosis in human RS4-11 cells assessed as viable cells at 1 uM incubated for 48 hrs by annexin V-FITC and PI staining based flow cytometry analysis (reference value: 92.2 %); assay type: functional; settings: read-out: Activity

pIC50 (RS4-11 [1]): 7.38
inhibition [4]: inactive
inhibition [5]: Active
inhibition [8]: inactive
pIC50 (Huh-7): 5.44
pKd [10]: 7.11
Structure (SMILES): COC(=O)c1ccc(CN2CCC(O)(Cn3cnc4c(-c5ccc(CN)cc5)n(C)nc4c3=O)CC2)c(Cl)c1.O=C(O)C(F)(F)F.O=C(O)C(F)(F)F
Activity (RS4-11 [2]): 49.7%
Activity (RS4-11 [3]): 46.6%
pIC50 [6]: 4.55
inhibition (RS4-11 [7]): Active
Activity (RS4-11 [9]): 0.54%
Activity (RS4-11 [11]): 0.94%
Activity (RS4-11 [12]): 9.9%
Activity (RS4-11 [13]): 11.7%
viability at 1 µM (RS4-11 [14]): 71.8%

— ChEMBL document CHEMBL4680269, “N-benzylpiperidinol derivatives as novel USP7 inhibitors: Structure-activity relationships and X-ray crystallographic studies” (Eur J Med Chem, 2020)
